For assay [1], the target named is T1, Beta-adrenergic receptor kinase 1 (Homo sapiens) (UniProt P25098).
T1 sequence (whole entry): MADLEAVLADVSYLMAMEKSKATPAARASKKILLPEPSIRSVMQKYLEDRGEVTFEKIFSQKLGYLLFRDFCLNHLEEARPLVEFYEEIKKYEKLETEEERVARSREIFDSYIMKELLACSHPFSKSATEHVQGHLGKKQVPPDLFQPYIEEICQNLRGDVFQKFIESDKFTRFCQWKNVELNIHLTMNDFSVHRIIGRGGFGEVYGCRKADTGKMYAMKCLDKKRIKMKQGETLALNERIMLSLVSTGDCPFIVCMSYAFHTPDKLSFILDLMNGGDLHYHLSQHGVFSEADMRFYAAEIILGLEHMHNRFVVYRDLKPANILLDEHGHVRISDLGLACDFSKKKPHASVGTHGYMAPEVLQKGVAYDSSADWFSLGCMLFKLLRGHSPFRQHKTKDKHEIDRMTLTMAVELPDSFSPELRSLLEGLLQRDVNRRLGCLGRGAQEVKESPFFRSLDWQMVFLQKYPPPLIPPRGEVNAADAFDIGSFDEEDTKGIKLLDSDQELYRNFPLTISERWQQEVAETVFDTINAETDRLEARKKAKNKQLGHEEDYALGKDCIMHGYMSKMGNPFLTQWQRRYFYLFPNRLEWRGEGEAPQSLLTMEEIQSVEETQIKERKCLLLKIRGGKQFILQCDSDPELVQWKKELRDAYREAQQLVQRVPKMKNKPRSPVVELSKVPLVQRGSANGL
In words: Inhibition of human recombinant BARK1 at 40 nM related to control ULK1. The method, boiled down:
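Radiometric activity assays in a panel of 327 human recombinant kinases, each run in duplicate at one inhibitor concentration. Activity remaining is expressed as percent of vehicle control, and percent inhibition is calculated as 100% minus percent activity remaining.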

The target of assay [2] is Serine/threonine-protein kinase PAK 3 (Homo sapiens) (UniProt O75914). In words: Inhibition of human recombinant PAK3 at 40 nM in presence of ATP by radiometric assay relative to control.
Serine/threonine-protein kinase PAK 3 (Homo sapiens), sequence (O75914 whole entry, looked up): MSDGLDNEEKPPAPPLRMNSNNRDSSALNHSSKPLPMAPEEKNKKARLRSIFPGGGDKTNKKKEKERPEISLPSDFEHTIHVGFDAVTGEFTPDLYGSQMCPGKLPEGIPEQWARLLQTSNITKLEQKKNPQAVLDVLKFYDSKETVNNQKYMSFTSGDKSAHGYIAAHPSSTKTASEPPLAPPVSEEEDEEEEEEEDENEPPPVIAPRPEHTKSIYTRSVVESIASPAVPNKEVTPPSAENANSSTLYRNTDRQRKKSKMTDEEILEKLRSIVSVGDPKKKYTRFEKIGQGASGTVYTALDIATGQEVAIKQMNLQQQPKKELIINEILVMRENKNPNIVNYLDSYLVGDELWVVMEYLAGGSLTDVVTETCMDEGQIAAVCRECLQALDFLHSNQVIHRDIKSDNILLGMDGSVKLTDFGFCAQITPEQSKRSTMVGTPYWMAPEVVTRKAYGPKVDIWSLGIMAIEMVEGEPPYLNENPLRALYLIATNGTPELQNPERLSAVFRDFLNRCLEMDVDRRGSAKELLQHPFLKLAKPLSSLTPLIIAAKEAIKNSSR
In assay [3] the target is Calcium/calmodulin-dependent protein kinase type II subunit beta (Homo sapiens) (UniProt Q13554). In words: Inhibition of human recombinant CaMK2b at 40 nM related to control ULK1.
Calcium/calmodulin-dependent protein kinase type II subunit beta (Homo sapiens), sequence (Q13554 whole entry): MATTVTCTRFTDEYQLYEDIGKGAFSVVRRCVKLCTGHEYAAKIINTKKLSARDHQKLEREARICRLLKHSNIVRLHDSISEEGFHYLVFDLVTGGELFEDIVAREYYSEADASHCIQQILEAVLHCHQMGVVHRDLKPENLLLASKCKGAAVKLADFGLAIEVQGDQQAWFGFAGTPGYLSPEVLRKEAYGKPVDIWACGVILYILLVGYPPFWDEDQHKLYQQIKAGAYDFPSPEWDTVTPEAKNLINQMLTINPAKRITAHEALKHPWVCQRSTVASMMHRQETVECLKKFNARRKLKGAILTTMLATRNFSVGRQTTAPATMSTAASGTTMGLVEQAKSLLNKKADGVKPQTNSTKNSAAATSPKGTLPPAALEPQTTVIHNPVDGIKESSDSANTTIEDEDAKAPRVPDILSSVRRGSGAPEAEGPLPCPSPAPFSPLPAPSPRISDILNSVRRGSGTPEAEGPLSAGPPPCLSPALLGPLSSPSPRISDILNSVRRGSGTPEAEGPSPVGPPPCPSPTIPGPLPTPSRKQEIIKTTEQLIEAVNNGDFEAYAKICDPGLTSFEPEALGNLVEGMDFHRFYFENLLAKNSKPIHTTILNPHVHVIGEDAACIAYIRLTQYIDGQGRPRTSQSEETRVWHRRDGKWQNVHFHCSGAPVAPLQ
The target in assay [4] is Serine/threonine-protein kinase pim-1 (Homo sapiens) (UniProt P11309). In words: Inhibition of human recombinant PIM1 at 500 nM in presence of ATP by radiometric assay relative to control.
Serine/threonine-protein kinase pim-1 (Homo sapiens), sequence (P11309 whole entry, looked up): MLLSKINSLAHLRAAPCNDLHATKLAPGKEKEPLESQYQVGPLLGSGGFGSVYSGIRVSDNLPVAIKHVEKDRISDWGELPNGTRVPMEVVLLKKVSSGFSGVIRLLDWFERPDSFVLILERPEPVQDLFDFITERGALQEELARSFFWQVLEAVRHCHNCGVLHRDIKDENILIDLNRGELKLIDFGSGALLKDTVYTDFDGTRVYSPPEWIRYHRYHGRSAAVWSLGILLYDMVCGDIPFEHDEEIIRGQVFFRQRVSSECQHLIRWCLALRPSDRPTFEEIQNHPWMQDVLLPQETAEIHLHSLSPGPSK
The target in assay [5] is T2, Myotonin-protein kinase (Homo sapiens) (UniProt Q09013).
T2 sequence (whole entry): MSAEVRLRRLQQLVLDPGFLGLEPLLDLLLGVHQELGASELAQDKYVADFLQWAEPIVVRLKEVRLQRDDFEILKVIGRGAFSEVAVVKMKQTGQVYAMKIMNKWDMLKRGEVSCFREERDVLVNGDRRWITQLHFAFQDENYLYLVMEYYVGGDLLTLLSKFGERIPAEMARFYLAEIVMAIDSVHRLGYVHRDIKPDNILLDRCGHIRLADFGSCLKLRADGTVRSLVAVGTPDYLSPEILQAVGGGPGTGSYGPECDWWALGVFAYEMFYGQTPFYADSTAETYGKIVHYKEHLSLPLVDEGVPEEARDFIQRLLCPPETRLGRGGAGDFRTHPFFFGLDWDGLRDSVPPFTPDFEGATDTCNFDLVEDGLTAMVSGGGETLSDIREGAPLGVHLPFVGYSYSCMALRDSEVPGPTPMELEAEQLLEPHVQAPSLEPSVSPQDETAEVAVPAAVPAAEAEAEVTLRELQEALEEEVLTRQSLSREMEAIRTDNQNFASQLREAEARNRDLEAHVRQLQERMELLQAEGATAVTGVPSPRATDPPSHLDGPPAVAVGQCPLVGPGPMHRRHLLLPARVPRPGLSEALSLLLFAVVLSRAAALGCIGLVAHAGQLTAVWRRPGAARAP
The assay can be described thus: Inhibition of human recombinant DMPK1 at 500 nM in presence of ATP by radiometric assay relative to control.

For assay [6], the target named is T3, Ephrin type-B receptor 4 (Homo sapiens) (UniProt P54760).
T3 sequence (whole entry): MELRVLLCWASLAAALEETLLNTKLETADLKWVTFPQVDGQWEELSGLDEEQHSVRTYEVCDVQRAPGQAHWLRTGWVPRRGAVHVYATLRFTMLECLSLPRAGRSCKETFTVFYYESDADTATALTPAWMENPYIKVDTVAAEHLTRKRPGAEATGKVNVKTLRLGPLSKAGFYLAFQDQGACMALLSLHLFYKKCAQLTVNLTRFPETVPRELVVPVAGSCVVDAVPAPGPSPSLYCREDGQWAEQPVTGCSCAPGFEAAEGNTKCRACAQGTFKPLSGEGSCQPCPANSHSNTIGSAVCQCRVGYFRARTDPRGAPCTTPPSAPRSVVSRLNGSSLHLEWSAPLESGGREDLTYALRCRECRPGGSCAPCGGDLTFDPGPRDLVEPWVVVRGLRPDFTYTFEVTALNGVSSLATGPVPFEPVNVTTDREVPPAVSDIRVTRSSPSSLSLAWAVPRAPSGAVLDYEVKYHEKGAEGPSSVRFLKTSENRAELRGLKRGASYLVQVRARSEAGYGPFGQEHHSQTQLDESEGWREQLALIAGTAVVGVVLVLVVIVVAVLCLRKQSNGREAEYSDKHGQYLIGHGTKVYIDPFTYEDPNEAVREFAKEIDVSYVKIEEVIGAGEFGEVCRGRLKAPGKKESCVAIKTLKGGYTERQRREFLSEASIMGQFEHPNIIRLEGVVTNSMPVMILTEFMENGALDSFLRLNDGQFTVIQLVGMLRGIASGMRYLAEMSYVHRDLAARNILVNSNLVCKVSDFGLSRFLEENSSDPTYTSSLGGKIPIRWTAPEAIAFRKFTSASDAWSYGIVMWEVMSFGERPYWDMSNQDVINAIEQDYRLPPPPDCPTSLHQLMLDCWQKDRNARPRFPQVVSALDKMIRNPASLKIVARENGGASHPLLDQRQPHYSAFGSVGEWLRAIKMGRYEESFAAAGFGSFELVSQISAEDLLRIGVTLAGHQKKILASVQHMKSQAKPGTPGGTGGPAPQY
The assay can be described thus: Inhibition of human recombinant EphB4 at 500 nM related to control ULK1.

SMILES strings stand for the structures.

As to `O=C(N[C@@H](C1CC1)C(F)(F)F)c1cc(-c2cnn3cc(-c4ccc(F)cc4)cnc23)cs1`, the fold change (FC) amounted to 0.04 in assay [1] and 0 in assay [3]. For the same compound, the inhibition (in general, the share of the control response that was lost under treatment) in assay [2] worked out at 0%.

For the compound `CNC(=O)c1ccccc1Oc1nc(Nc2cc(OC)c(OC)c(OC)c2)ncc1Br`, the inhibition in assay [4] turned out to be 2%; in assay [5], 0%. Also, in assay [6], the fold change (FC) worked out at 0.

(Values after ChEMBL document CHEMBL5653631, “A Potent and Selective ULK1 Inhibitor Suppresses Autophagy and Sensitizes Cancer Cells to Nutrient Stress” (iScience, 2018).)
